From ChEMBL document CHEMBL1137451, “Synthesis and evaluation of antifungal properties of a series of the novel 2-amino-5-oxo-4-phenyl-5,6,7,8-tetrahydroquinoline-3-carbonitrile and its analogues” (Bioorg Med Chem, 2007)
Values after ≈ are worked out from the molar mass of the structure shown. Active and inactive are the calls of the source. The calls are words filed in the database; no cut-off is given here.

Assays:
Candida albicans [1] = assay: Antifungal activity against Candida albicans 1 at 60 ug/disc after 24 hrs by disc diffusion method; format: functional; details: read-out: IZ
Outline: (§1)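 Yeast suspensions (C. albicans strains 1, 2) and mycelial suspensions (F. oxysporum strains 1, 2; Mucor sp.) spread on YPG (0.3% yeast extract, 0.5% peptone, 1% glucose) or PDA agar. Compound applied on filter-paper discs at the stated amount; 28 °C, 24 h. Read-out is inhibition zone diameter. Controls: 50% v/v DMSO vehicle, cycloheximide, amphotericin B.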

Candida albicans [2] = assay: Antifungal activity against Candida albicans 1 at 40 ug/disc after 24 hrs by disc diffusion method; format: functional; details: for zone of inhibition at 40 µg/disc: read-out: IZ; outline: as §1
Candida albicans [3] = assay: Antifungal activity against Candida albicans 1 at 100 ug/disc after 24 hrs by disc diffusion method; format: functional; details: read-out: IZ; outline: as §1
Candida albicans [4] = assay: Antifungal activity against Candida albicans 2 at 40 ug/disc after 24 hrs by disc diffusion method; format: functional; details: for zone of inhibition at 40 µg/disc: read-out: IZ; outline: as §1
Candida albicans [5] = assay: Antifungal activity against Candida albicans 2 at 60 ug/disc after 24 hrs by disc diffusion method; format: functional; details: read-out: IZ; outline: as §1
Candida albicans [6] = assay: Antifungal activity against Candida albicans 2 at 100 ug/disc after 24 hrs by disc diffusion method; format: functional; details: read-out: IZ; outline: as §1
Fusarium oxysporum [7] = assay: Antifungal activity against Fusarium oxysporum 1 at 40 ug/disc after 24 hrs by disc diffusion method; format: functional; details: for zone of inhibition at 40 µg/disc: read-out: IZ; outline: as §1
Fusarium oxysporum [8] = assay: Antifungal activity against Fusarium oxysporum 1 at 60 ug/disc after 24 hrs by disc diffusion method; format: functional; details: read-out: IZ; outline: as §1
Fusarium oxysporum [9] = assay: Antifungal activity against Fusarium oxysporum 1 at 100 ug/disc after 24 hrs by disc diffusion method; format: functional; details: read-out: IZ; outline: as §1
Fusarium oxysporum [10] = assay: Antifungal activity against Fusarium oxysporum 2 at 40 ug/disc after 24 hrs by disc diffusion method; format: functional; details: for zone of inhibition at 40 µg/disc: read-out: IZ; outline: as §1
Fusarium oxysporum [11] = assay: Antifungal activity against Fusarium oxysporum 2 at 60 ug/disc after 24 hrs by disc diffusion method; format: functional; details: read-out: IZ; outline: as §1
Fusarium oxysporum [12] = assay: Antifungal activity against Fusarium oxysporum 2 at 100 ug/disc after 24 hrs by disc diffusion method; format: functional; details: read-out: IZ; outline: as §1
Mucor [13] = assay: Antifungal activity against Mucor at 40 ug/disc after 24 hrs by disc diffusion method; format: functional; details: for zone of inhibition at 40 µg/disc: read-out: IZ; outline: as §1
Mucor [14] = assay: Antifungal activity against Mucor at 60 ug/disc after 24 hrs by disc diffusion method; format: functional; details: read-out: IZ; outline: as §1
Mucor [15] = assay: Antifungal activity against Mucor at 100 ug/disc after 24 hrs by disc diffusion method; format: functional; details: read-out: IZ; outline: as §1
Candida albicans [16] = assay: Antifungal activity against Candida albicans 1 after 24 hrs by disc diffusion method; format: functional
Outline: (§2)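 Disc diffusion on Candida albicans strains 1 and 2 (yeast suspension), Fusarium oxysporum strains 1 and 2 and Mucor sp. (mycelial suspension), spread on YPG or PDA agar. Compound at graded amounts per filter-paper disc, 28 °C for 24 h. MIC taken as the lowest amount giving a 2 mm inhibition zone. Controls: 50% v/v DMSO vehicle, cycloheximide, amphotericin B.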

Candida albicans [17] = assay: Antifungal activity against Candida albicans 2 after 24 hrs by disc diffusion method; format: functional; outline: as §2
Fusarium oxysporum [18] = assay: Antifungal activity against Fusarium oxysporum 1 after 24 hrs by disc diffusion method; format: functional; outline: as §2
Fusarium oxysporum [19] = assay: Antifungal activity against Fusarium oxysporum 2 after 24 hrs by disc diffusion method; format: functional; outline: as §2
Mucor [20] = assay: Antifungal activity against Mucor at after 24 hrs by disc diffusion method; format: functional; outline: as §2
Benjaminiella poitrasii [21] = assay: Inhibition of Benjaminiella poitrasii chitin synthase at 4 ug/mL
Outline: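 Chitin synthase from Benjaminiella poitrasii measured with and without compound at 4 µg/ml, using a non-radioactive chitin synthase assay. Nikkomycin Z used as reference.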

MCF7 [22] = assay: Antiproliferative activity against human MCF7 cells assessed as cell viability by MTT assay; format: functional, cell-based
Outline: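 MCF-7 cells in MEM with 10% FBS, 37 °C, 5% CO2, seeded 10,000/well, adhered 24 h. Treated 48 h at 0, 1, 10, 100, 1000 or 2000 µg/ml (DMSO stock diluted in medium), then 24 h recovery. MTT 4 h, 2-propanol solubilisation, A570 against 630 nm. DMSO carrier set as 100% growth; IC50 taken from the dose curve; triplicates.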

Hep 3B2 [23] = assay: Antiproliferative activity against human Hep3B cells upto 400 ug/mL assessed as cell viability by MTT assay; format: functional, cell-based
Outline: (§3)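 Hep3B or MCF-7 cells in MEM with 10% heat-inactivated FBS at 37 °C, 5% CO2, seeded 10,000/well and left to adhere 24 h. Exposed 48 h to compound diluted from 4 mg/ml DMSO stock, then 24 h in fresh medium. MTT (1 mg/ml, 4 h), formazan dissolved in 2-propanol, read at 570 nm (630 nm reference). DMSO-only wells set as 100% growth; triplicates.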

MCF7 [24] = assay: Antiproliferative activity against human MCF7 cells at 1 mg/mL assessed as cell viability by MTT assay; format: functional, cell-based; outline: as §3
Hep 3B2 [25] = assay: Antiproliferative activity against human Hep3B cells at 1 mg/mL assessed as cell viability by MTT assay; format: functional, cell-based; outline: as §3
Benjaminiella poitrasii [26] = assay: Inhibition of yeast hypha transition at 20 ug/mL after 4 hrs
Benjaminiella poitrasii [27] = assay: Inhibition of yeast hypha transition at 4 ug/mL after 4 hrs

Structure (SMILES)	zone of inhibition at 60 µg/disc (Candida albicans [1]) [mm]	zone of inhibition at 40 µg/disc (Candida albicans [2]) [mm]	zone of inhibition at 100 µg/disc (Candida albicans [3]) [mm]	zone of inhibition at 40 µg/disc (Candida albicans [4]) [mm]	zone of inhibition at 60 µg/disc (Candida albicans [5]) [mm]	zone of inhibition at 100 µg/disc (Candida albicans [6]) [mm]	zone of inhibition at 40 µg/disc (Fusarium oxysporum [7]) [mm]	zone of inhibition at 60 µg/disc (Fusarium oxysporum [8]) [mm]	zone of inhibition at 100 µg/disc (Fusarium oxysporum [9]) [mm]	zone of inhibition at 40 µg/disc (Fusarium oxysporum [10]) [mm]	zone of inhibition at 60 µg/disc (Fusarium oxysporum [11]) [mm]	zone of inhibition at 100 µg/disc (Fusarium oxysporum [12]) [mm]	zone of inhibition at 60 µg/disc (Mucor [14]) [mm]	zone of inhibition at 100 µg/disc (Mucor [15]) [mm]	MIC (Candida albicans [16]) [µg/disc]	MIC (Candida albicans [17]) [µg/disc]	MIC (Fusarium oxysporum [18]) [µg/disc]	MIC (Fusarium oxysporum [19]) [µg/disc]	MIC (Mucor [20]) [µg/disc]	inhibition (Benjaminiella poitrasii [21]) [%]	other results
CC(=O)Nc1nc2c(c(-c3cccc(N4C(=O)C=CC4=O)c3)c1C#N)C(=O)CCC2	2	2	7	2	2	7	2	2	6	2	2	6	9	11	40	40	40	40	40	91	zone of inhibition at 40 µg/disc (Mucor [13]): 8 mm; IC50 (MCF7 [22]): 50 µg/mL (≈ 125 µM); Activity (Hep 3B2 [23]): Non-toxic; Activity (MCF7 [24]): Toxic; Activity (Hep 3B2 [25]): Toxic; inhibition at 20 µg/mL (Benjaminiella poitrasii [26]): 95%
C[C@@H]1[C@H](O)[C@@H](C)/C=C/C=C/C=C/C=C/C=C/C=C/C=C/[C@H](O[C@@H]2O[C@H](C)[C@@H](O)[C@H](N)[C@@H]2O)C[C@@H]2O[C@](O)(C[C@@H](O)C[C@@H](O)[C@H](O)CC[C@@H](O)C[C@@H](O)CC(=O)O[C@H]1C)C[C@H](O)[C@H]2C(=O)O [AMPHOTERICIN B]	7	4	12	4	7	12	2	6	9	3	6	9	7	10	40	40	40	40	40		zone of inhibition at 40 µg/disc (Mucor [13]): 5 mm; IC50 (MCF7 [22]): 60 µg/mL (≈ 64.9 µM); Activity (Hep 3B2 [23]): Non-toxic; Activity (MCF7 [24]): Toxic; Activity (Hep 3B2 [25]): Toxic
N#Cc1c(N)nc2c(c1-c1cccc([N+](=O)[O-])c1)C(=O)CCC2	4	3	7	3	4	7	3	4	7	3	4	7	9	15	40	40	20	20	60	81	Activity (Mucor [13]): inactive; IC50 (MCF7 [22]): 293 µg/mL (≈ 952 µM); Activity (Hep 3B2 [23]): Non-toxic; Activity (MCF7 [24]): Toxic; Activity (Hep 3B2 [25]): Toxic; inhibition at 20 µg/mL (Benjaminiella poitrasii [26]): 85%
C[C@@H]([C@H](N)C(=O)N[C@H](C(=O)O)[C@H]1O[C@@H](n2ccc(=O)[nH]c2=O)[C@H](O)[C@@H]1O)[C@H](O)c1ccc(O)cn1 [NIKKOMYCIN]																				> 90	inhibition at 4 µg/mL (Benjaminiella poitrasii [27]): > 90%
N#Cc1c(N)nc2c(c1-c1ccccc1Cl)C(=O)CCC2	2		4		2	4	2	3	6	2	3	6	7	10	60	60	40	40	60	86	Activity (Candida albicans [2]): inactive; Activity (Candida albicans [4]): inactive; Activity (Mucor [13]): inactive; inhibition at 20 µg/mL (Benjaminiella poitrasii [26]): 95%
Cc1ccc(-c2c(C#N)c(N)nc3c2C(=O)CCC3)cc1	4	3	7	3	4	7	2	3	7	2	3	7	10	14	40	40	40	40	60	91	Activity (Mucor [13]): inactive; inhibition at 20 µg/mL (Benjaminiella poitrasii [26]): 90%
N#Cc1c(N)nc2c(c1-c1ccc(Cl)cc1)C(=O)CCC2	3	2	5	2	3	5		4	7		4	7	7	10	40	40	60	60	60	81	Activity (Fusarium oxysporum [7]): inactive; Activity (Fusarium oxysporum [10]): inactive; Activity (Mucor [13]): inactive; inhibition at 20 µg/mL (Benjaminiella poitrasii [26]): 95%
